Drawing on ChEMBL document CHEMBL3272275, “Synthesis and antiinflammatory activity of some 1,2,3- and 1,2,4-triazolepropionic acids” (J Med Chem, 1978), this text covers Activity for 38 compounds.

Set-up in all cases: scale not given: the % may be the effect or the level left
Data set [1] relates to Rattus norvegicus. The data set can be described thus: Antiinflammatory activity against carrageenan/Evans blue dye-induced pleural effusion rat model assessed as reduction in pleural fluid volume at 0.4 mmol/kg, po administered 1 hr prior challenge measured 6 hrs post challenge relative to control. The class given is functional. A digest of the protocol:
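Oral dosing at 0.4 mmol/kg to groups of six rats, 1 h before intrapleural carrageenan plus Evans blue dye. Rats killed 6 h after the irritants and pleural fluid volume measured. Value is percent reduction in fluid volume relative to untreated controls.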

Data set [2] concerns Rattus norvegicus. The data set can be described thus: […] in Freund's adjuvant-induced Lewis rat arthritis model assessed as reduction of uninjected paw volume at 0.2 mmol/kg, po qd administered on day 0 to day 21 of adjuvant challenge measured on day 21 by plethysmometry relative to control. The following applies: in vivo. The class given is organism-based. The method in brief: (§1)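 Male Lewis rats (125-150 g) given an intradermal injection of 0.05 mL of 0.65% Mycobacterium tuberculosis suspension in Freund's adjuvant into the right hind plantar surface on day 0. Negative controls received mineral oil only. Dosing once daily by gavage, groups of six, days 0-21. Injected and uninjected hind-foot volume change over days 0-21 measured plethysmographically. Value is percent reduction relative to controls.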

Data set [3] deals with Rattus norvegicus. Briefly: Antiinflammatory activity in Freund's adjuvant-induced Lewis rat arthritis model assessed as reduction of paw volume at 0.2 mmol/kg, po qd administered on day 0 to day 21 of adjuvant challenge measured on day 7 by plethysmometry relative to control. It is filed as functional.
Data set [4] deals with Rattus norvegicus. Briefly: Antiinflammatory activity in Freund's adjuvant-induced Lewis rat arthritis model assessed as reduction of paw volume at 0.2 mmol/kg, po qd administered on day 0 to day 21 of adjuvant challenge measured on day 21 by plethysmometry relative to control. The class given is functional. A digest of the protocol: as §1

On to `Cl.O=C(O)CCn1ncc(-c2cccnc2)n1`, for which the Activity with Rattus norvegicus [1] was -1.3%.
Same read-out and setting: with `Cc1nn(CCC(=O)O)nc1-c1ccccc1` the figure was 17%.
Consider `O=C(O)CCn1ncc(-c2cc(Cl)cc(Cl)c2)n1`, for which the Activity in the data set on Rattus norvegicus [2] was determined as 38%; in the data set on Rattus norvegicus [3], 35%; in the data set on Rattus norvegicus [4], 33%; in the data set with Rattus norvegicus [1], 0%.
Take `O=C(O)CCn1ncc(-c2cccc(Br)c2)n1`: the Activity was found to be 25% with Rattus norvegicus [2], 19% in the data set with Rattus norvegicus [3], 30% in the data set with Rattus norvegicus [4] and 29% in the data set with Rattus norvegicus [1].
`O=C(O)CCn1ncc(-c2cccc(Cl)c2)n1`: the Activity in the data set with Rattus norvegicus [2] turned out to be 26%; with Rattus norvegicus [3] it was 28%; in the data set with Rattus norvegicus [4], 42%; in the data set on Rattus norvegicus [1] it was 19%.
The corresponding values for `O=C(O)CCn1ncc(-c2ccccc2)n1` are 63%, 36%, 57% and 42%.
As to `O=C(O)/C=C/c1cnn(-c2cccc(Br)c2)n1`, the Activity in the data set with Rattus norvegicus [2] was 16%; in the data set with Rattus norvegicus [3], 12%; in the data set on Rattus norvegicus [4], 14%; in the data set with Rattus norvegicus [1], 20%.
Take `O=C(O)/C=C/c1cnn(-c2cccc(Cl)c2)n1`: in the data set on Rattus norvegicus [1], the Activity amounted to 18%.
As for `O=C(O)/C=C/c1cnn(-c2ccccc2)n1`, the Activity was found to be 42% in the data set with Rattus norvegicus [2], 14% in the data set with Rattus norvegicus [3], 20% with Rattus norvegicus [4] and 13% with Rattus norvegicus [1].
The corresponding values for `O=C(O)CCc1cnn(-c2cccc(Br)c2)n1` are 39%, 14%, 35% and 14%.
As to `O=C(O)CCc1cnn(-c2cccc(Cl)c2)n1`, the Activity was 11% in the data set with Rattus norvegicus [2], 13% with Rattus norvegicus [3], 32% in the data set with Rattus norvegicus [4] and 33% in the data set with Rattus norvegicus [1].
For the compound `O=C(O)CCc1cnn(-c2ccccc2)n1`, the Activity with Rattus norvegicus [2] is given as 36%; in the data set with Rattus norvegicus [3], 9.1%; in the data set on Rattus norvegicus [4] it was 24%; with Rattus norvegicus [1], 28%.
The corresponding values for `O=C(O)CCn1cc(-c2cccnc2)nn1` are -30%, 9.3%, 18% and 5.1%.
`CC(=O)Nc1cccc(-c2cn(CCC(=O)O)nn2)c1`: the Activity is given as -19% in the data set with Rattus norvegicus [2], 1.7% with Rattus norvegicus [3], 20% in the data set with Rattus norvegicus [4] and 9.9% with Rattus norvegicus [1].
On to `Nc1cccc(-c2cn(CCC(=O)O)nn2)c1`, for which the Activity in the data set with Rattus norvegicus [2] is -6.7%; with Rattus norvegicus [3], 2.8%; in the data set with Rattus norvegicus [4], 14%; in the data set with Rattus norvegicus [1], 1.4%.
With `CCOc1cccc(-c2cn(CCC(=O)O)nn2)c1`, the Activity in the data set on Rattus norvegicus [2] is recorded as -28%; in the data set with Rattus norvegicus [3] it was 0.4%; in the data set on Rattus norvegicus [4], -9%; in the data set on Rattus norvegicus [1] it was 0.6%.
On the same counts, the results for `Cc1cccc(-c2cn(CCC(=O)O)nn2)c1` are 22%, 10%, -7.8% and 0%.
On the same counts, the results for `O=C(O)CCn1cc(-c2cccc(Br)c2)nn1` are 23%, 0%, 7.2% and 11%.
On the same counts, the results for `O=C(O)CCn1cc(-c2cccc(Cl)c2)nn1` are -8.2%, -1.1%, 3.5% and -1.4%.
Take `O=C(O)CCn1cc(-c2cccc(F)c2)nn1`: the Activity with Rattus norvegicus [2] is recorded as 1.6%; with Rattus norvegicus [3], -9.9%; in the data set with Rattus norvegicus [4] it was -10%; with Rattus norvegicus [1], 1.7%.
Turning to `O=C(O)CCn1cc(-c2ccccc2)nn1`, the Activity in the data set on Rattus norvegicus [2] is listed as -12%; in the data set with Rattus norvegicus [3], 8.9%; in the data set with Rattus norvegicus [4], 2.2%; with Rattus norvegicus [1], 0%.
Consider `O=C(O)CCc1cn(-c2cccc(Cl)c2)nn1`, for which the Activity in the data set with Rattus norvegicus [2] is on record as 21%; in the data set with Rattus norvegicus [3], 10%; in the data set on Rattus norvegicus [4], -4.9%; in the data set on Rattus norvegicus [1] it was 10%.
As to `O=C(O)CCc1cn(-c2cccc(F)c2)nn1`, the Activity with Rattus norvegicus [2] is on record as -2%; with Rattus norvegicus [3] it was 22%; with Rattus norvegicus [4] it was -2.4%; in the data set with Rattus norvegicus [1], -4.1%.
Regarding `O=C(O)CCc1cn(-c2ccccc2)nn1`, the Activity is -3.2% in the data set with Rattus norvegicus [2], 2.3% in the data set on Rattus norvegicus [3], -1.6% with Rattus norvegicus [4] and 1.6% in the data set on Rattus norvegicus [1].
On the same counts, the results for `Cc1cccc(-c2ncn(CC(=O)O)n2)c1` are -13%, 0.2%, -6% and 3%.
On the same counts, the results for `Cc1cccc(-c2ncn(CCC(=O)O)n2)c1` are 50%, -5.1%, 7.1% and -3.2%.
Turning to `O=C(O)CCn1cnc(-c2cccc(Br)c2)n1`, the Activity in the data set with Rattus norvegicus [2] is 16%; with Rattus norvegicus [3] it was 6.2%; with Rattus norvegicus [4], 0.1%; in the data set with Rattus norvegicus [1], 8.9%.
The corresponding values for `O=C(O)CCn1cnc(-c2cccc(Cl)c2)n1` are 14%, 3%, 11% and 1.1%.
On the same counts, the results for `O=C(O)CCn1cnc(-c2ccccc2)n1` are 10%, 4.4%, 8.6% and -3.7%.
On the same counts, the results for `O=C(O)CCc1ncn(-c2cc(Cl)cc(Cl)c2)n1` are 71%, 23%, 30% and 5.2%.
Regarding `O=C(O)CCc1ncn(-c2cccc(Cl)c2)n1`, the Activity in the data set with Rattus norvegicus [1] came out at 7.5%.
As to `O=C(O)CCc1ncn(-c2ccccc2)n1`, the Activity in the data set with Rattus norvegicus [2] is given as -15%; in the data set with Rattus norvegicus [3] it was 1.3%; with Rattus norvegicus [4] it was -0.6%; with Rattus norvegicus [1] it was 12%.
As for `Cc1cccc(-c2n[nH]c(CCC(=O)O)n2)c1`, in the data set on Rattus norvegicus [1], the Activity is -3%.
`O=C(O)CCc1nc(-c2cccc(Br)c2)n[nH]1`: the Activity in the data set on Rattus norvegicus [2] was 30%; in the data set on Rattus norvegicus [3] it was -13%; in the data set with Rattus norvegicus [4], -1.2%; in the data set on Rattus norvegicus [1], -9%.
On the same counts, the results for `O=C(O)CCc1nc(-c2cccc(Cl)c2)n[nH]1` are 3%, 3%, 3% and 2.9%.
The corresponding values for `O=C(O)CCc1nc(-c2ccccc2)n[nH]1` are 30%, 9.1%, 4.2% and -1.7%.
Take `CN(C)c1nn(CCC(=O)[O-])nc1-c1ccccc1.[Na+]`: in the data set on Rattus norvegicus [1], the Activity is recorded as 0%.
Regarding `O=C(O)CCn1nncc1-c1ccccc1`, in the data set with Rattus norvegicus [1], the Activity is reported as 5%.
